{"source": "ChEMBL document CHEMBL4043073", "about": "“Boronic Acid Modifications Enhance the Anti-Influenza A Virus Activities of Novel Quindoline Derivatives” (J Med Chem, 2017)", "key": {"[1]": {"assay": "Selectivity index, ratio of CC50 for MDCK cells to IC50 for Influenza A virus (A/Puerto Rico/8/34(H1N1)) infected in MDCK cells by plaque assay", "format": "toxicity, cell-based", "settings": "dog, read-out: Ratio CC50/IC50"}, "Influenza A virus [2]": {"test_system": "Influenza A virus", "assay": "Antiviral activity against Influenza A virus (A/Puerto Rico/8/34(H1N1)) infected in A549 cells assessed as reduction in nuclear import of viral RNP by measuring colocalization with viral NP in cytoplasm at 10 uM preincubated with virus at 37 degC for 1 hr followed by viral adsorption at 4 degC for 1 hr and subsequent infection in A549 cells measured at 2 to 4 hrs post infection by confocal microscopic method", "format": "functional, cell-based", "settings": "A/Puerto Rico/8/1934(H1N1)", "procedure,_shortened": "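PR8 (MOI 1.0) pretreated with 10 μM compound 1 h at 37 °C, adsorbed 1 h at 4 °C, then A549 cells were kept in infecting medium with 10 μM compound. Fixed with 4% paraformaldehyde at 2 or 4 h p.i., permeabilised with Triton X-100 and blocked. Anti-NP plus FITC secondary, confocal imaging; nuclear NP intensity per unit area quantified (n = 30 images).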"}, "Influenza A virus [3]": {"test_system": "Influenza A virus", "assay": "Antiviral activity against Influenza A virus (A/Puerto Rico/8/34(H1N1)) infected in MDCK cells assessed as reduction in virus-induced cytopathic effect after 48 hrs by crystal violet staining based assay", "format": "functional, cell-based", "settings": "A/Puerto Rico/8/1934(H1N1)", "procedure,_shortened": "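MDCK cells infected with PR8 at MOI 0.1; compounds added in triplicate after inoculum removal. After 48 h cells were fixed with 4% formaldehyde and stained with 0.1% crystal violet. Dye was methanol-solubilised and read at 570 nm; IC50 was the concentration halving CPE.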"}, "Influenza A virus [4]": {"test_system": "Influenza A virus", "assay": "Antiviral activity against Influenza A virus (A/Puerto Rico/8/34(H1N1)) infected in MDCK cells assessed as reduction in virus titer at 10 uM preincubated with virus for 1 hr followed by viral infection measured after 24 hrs by crystal violet staining based plaque assay", "format": "functional, cell-based", "settings": "A/Puerto Rico/8/1934(H1N1)", "procedure,_shortened": "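PR8 (MOI 1.0) preincubated with compound (2.5–10 μM) 1 h at 37 °C, then used to infect MDCK cells. After adsorption, medium with the same compound concentration was added. At 24 h p.i. supernatant virus titer was measured by plaque assay; n = 3.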"}, "[5]": {"assay": "Drug uptake in human A549 cell membranes at 20 uM after 4 hrs by DAPI staining based confocal microscopic analysis", "format": "ADME", "settings": "a549, 4 h", "procedure,_shortened": "(§1)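 A549 cells incubated with 20 μM compound 4 h at 37 °C, then fixed and DAPI-stained. Compound intrinsic fluorescence located by confocal microscopy.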"}, "Canis lupus familiaris [6]": {"species": "Canis lupus familiaris", "assay": "(§2) Inhibition of NFkappaB activation-mediated viral endocytosis in MDCK cells infected with Influenza A virus (A/Puerto Rico/8/34(H1N1)) assessed as Akt phosphorylation level at 10 uM preincubated with virus for 1 hr followed by viral infection measured after 4 hrs by Western blot method relative to control (reference value: 1.4)", "format": "cell-based", "procedure,_shortened": "(§3)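 PR8 (MOI 1.0) pretreated with compound 1 h at 37 °C, then MDCK cells were kept in infecting medium with 5 or 10 μM for 4 h; ribavirin 50 μg/mL as comparator. Lysates were immunoblotted for phospho-ERK1/2, p38, NF-κB or Akt, with β-actin/GAPDH loading controls and AP/NBT-BCIP detection. Densitometry was normalised to uninfected cells (= 1.0); n = 3.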"}, "[7]": {"test_system": "Influenza A virus (A/California/04/2009(H1N1))", "assay": "(§4) Antiviral activity against Influenza A virus (A/California/04/2009(H1N1)) infected in MDCK cells assessed as reduction in viral HA titer by measuring reduction in chicken RBC […] after 24 hrs by hemagglutination test", "format": "functional, cell-based", "procedure,_shortened": "(§5)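 MDCK cells infected at MOI 3.0 (single-cycle) with PR8, Cal09 or swine H3N2 Minnesota, then treated with compound for 24 h. Supernatant HA titers were read by 2-fold serial dilution with an equal volume of 1% chicken RBCs, 60 min at 4 °C. Expressed as percent of untreated-cell HA titer; IC50 derived; n = 4.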"}, "[8]": {"assay": "as §4", "format": "functional, cell-based", "procedure,_shortened": "as §5"}, "Influenza A virus [9]": {"test_system": "Influenza A virus", "assay": "Antiviral activity against Influenza A virus (A/Puerto Rico/8/34(H1N1)) infected in MDCK cells assessed as reduction in viral HA titer by measuring reduction in chicken RBC […] after 24 hrs by hemagglutination test", "format": "functional, cell-based", "settings": "A/Puerto Rico/8/1934(H1N1)", "procedure,_shortened": "as §5"}, "Canis lupus familiaris [10]": {"species": "Canis lupus familiaris", "assay": "(§6) Inhibition of MAPK signaling-mediated nuclear import of viral RNP in MDCK cells infected with Influenza A virus (A/Puerto Rico/8/34(H1N1)) assessed as ERK1/2 phosphorylation at 5 uM preincubated with virus for 1 hr followed by viral infection after 4 hrs by Western blot method relative to control (reference value: 1.4)", "format": "cell-based", "procedure,_shortened": "as §3"}, "Canis lupus familiaris [11]": {"species": "Canis lupus familiaris", "assay": "as §6, with “p38” for “ERK1/2”, “5.1)” for “1.4)”", "format": "cell-based", "procedure,_shortened": "as §3"}, "Canis lupus familiaris [12]": {"species": "Canis lupus familiaris", "assay": "as §2, with “RNA synthesis” for “endocytosis”, “NF-kB” for “Akt”, “1.8)” for “1.4)”", "format": "cell-based", "procedure,_shortened": "as §3"}, "NCI-H1299": {"test_system": "NCI-H1299", "assay": "Cytotoxicity against human H1299 cells at 20 uM after 48 hrs by resazurin based fluorescence method", "format": "cell-based", "settings": "nci-h1299, 48 h", "procedure,_shortened": "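Confluent MDCK, A549 or H1299 cells exposed in triplicate to compound for 48 h at 37 °C (A549/H1299 at 20 μM). Resazurin added to 0.2 mg/mL final for 16 h. Fluorescence read at ex 544 / em 595 nm; viability as % of untreated.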"}, "Influenza A virus [13]": {"test_system": "Influenza A virus", "assay": "Antiviral activity against Influenza A virus (A/Puerto Rico/8/34(H1N1)) infected in Kunming mouse assessed as pulmonary viral titer reduction at 10 mg/kg/day, po qd for 4 days measured on day 4 post last dose by crystal violet staining based plaque assay", "format": "functional, organism-based", "settings": "A/Puerto Rico/8/1934(H1N1)", "procedure,_shortened": "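Female 4-week-old Kunming mice infected intranasally with PR8 (4 HAU/mouse). Oral gavage once daily began 2 h post-inoculation; placebo control. Mice euthanised on day 4; lungs homogenised in PBS and titrated by plaque assay on cell monolayers (agarose overlay, 3 days, crystal violet).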"}, "Influenza A virus [14]": {"test_system": "Influenza A virus", "assay": "Antiviral activity against Influenza A virus (A/Puerto Rico/8/34(H1N1)) infected in MDCK cells assessed as virus yeild reduction at 10 uM treated during viral adsorption for 1 hr measured at 24 hrs post infection by crystal violet staining based plaque assay", "format": "functional, cell-based", "settings": "A/Puerto Rico/8/1934(H1N1)", "procedure,_shortened": "(§7)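 Time-of-addition on MDCK cells, PR8 MOI 1.0, 10 μM compound. Three arms: cells pretreated before infection; compound present during adsorption 1 h at 4 °C; or compound added after removal of unadsorbed virus. Virus yield at 24 h p.i. by plaque assay; n = 3.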"}, "Canis lupus familiaris [15]": {"species": "Canis lupus familiaris", "assay": "as §6, with “10” for “5”", "format": "cell-based", "procedure,_shortened": "as §3"}, "Influenza A virus [16]": {"test_system": "Influenza A virus", "assay": "Antiviral activity against Influenza A virus (A/Puerto Rico/8/34(H1N1)) infected in MDCK cells assessed as virus yeild reduction at 10 uM preincubated with cells for 1 hr followed by viral infection for 1 hr measured at 24 hrs post infection by crystal violet staining based plaque assay", "format": "functional, cell-based", "settings": "A/Puerto Rico/8/1934(H1N1)", "procedure,_shortened": "as §7"}, "Canis lupus familiaris [17]": {"species": "Canis lupus familiaris", "assay": "as §2, with “5” for “10”", "format": "cell-based", "procedure,_shortened": "as §3"}, "Influenza A virus [18]": {"test_system": "Influenza A virus", "assay": "Antiviral activity against Influenza A virus (A/Puerto Rico/8/34(H1N1)) infected in MDCK cells assessed as virus yeild reduction at 10 uM treated post 1 hr of viral adsorption measured at 24 hrs post infection by crystal violet staining based plaque assay", "format": "functional, cell-based", "settings": "A/Puerto Rico/8/1934(H1N1)", "procedure,_shortened": "as §7"}, "[19]": {"assay": "Drug uptake in human A549 cell nucleus at 20 uM after 4 hrs by DAPI staining based confocal microscopic analysis", "format": "ADME", "settings": "a549, 4 h", "procedure,_shortened": "as §1"}}, "note": "Active and inactive are the calls of the source. The rule behind the calls is not given here.", "data": [{"smiles": "O=C(Nc1ccccc1Nc1c2ccccc2nc2c1[nH]c1ccccc12)c1cccc(B(O)O)c1", "values": [{"measurement": "selectivity ratio", "setting": "[1]", "value": "56.8 to 64.6"}, {"measurement": "Activity", "setting": "Influenza A virus [2]", "value": "Active"}, {"measurement": "IC50", "setting": "Influenza A virus [3]", "value": 5.1, "unit": "µM"}, {"measurement": "IC50", "setting": "Influenza A virus [4]", "value": 2.5, "unit": "µM"}, {"measurement": "Drug uptake", "setting": "[5]", "value": "Active"}, {"measurement": "fold change (FC)", "setting": "Canis lupus familiaris [6]", "value": 0.8}, {"measurement": "Activity", "setting": "[7]", "value": "Dose-dependent effect"}, {"measurement": "IC50", "setting": "[8]", "value": 4.3, "unit": "µM"}, {"measurement": "Activity", "setting": "Influenza A virus [9]", "value": "Dose-dependent effect"}, {"measurement": "IC50", "setting": "Influenza A virus [9]", "value": 2.5, "unit": "µM"}, {"measurement": "fold change (FC)", "setting": "Canis lupus familiaris [10]", "value": 0.7}, {"measurement": "fold change (FC)", "setting": "Canis lupus familiaris [11]", "value": 3.3}, {"measurement": "fold change (FC)", "setting": "Canis lupus familiaris [12]", "value": 0.4}, {"measurement": "Activity", "setting": "NCI-H1299", "value": "Non-Toxic"}, {"measurement": "Activity", "setting": "Influenza A virus [13]", "value": "Active"}, {"measurement": "Activity", "setting": "Influenza A virus [14]", "value": "Active"}, {"measurement": "fold change (FC)", "setting": "Canis lupus familiaris [15]", "value": 0.6}, {"measurement": "Activity", "setting": "Influenza A virus [16]", "value": "inactive"}, {"measurement": "fold change (FC)", "setting": "Canis lupus familiaris [17]", "value": 1.2}, {"measurement": "Activity", "setting": "Influenza A virus [18]", "value": "inactive"}, {"measurement": "Drug uptake", "setting": "[19]", "value": "Not Active"}]}]}
